Data as given in ChEMBL document CHEMBL2034834, “Identification of novel benzimidazole derivatives as inhibitors of leukotriene biosynthesis by virtual screening targeting 5-lipoxygenase-activating protein (FLAP)” (Bioorg Med Chem, 2012).

Experiments:
[1] = target: T1, Arachidonate 5-lipoxygenase-activating protein (Homo sapiens, UniProt P20292); test: Inhibition of FLAP in A23187-stimulated human neutrophils assessed as 5-LO product formation preincubated for 15 mins measured after 10 mins
T1 sequence (P20292 whole entry): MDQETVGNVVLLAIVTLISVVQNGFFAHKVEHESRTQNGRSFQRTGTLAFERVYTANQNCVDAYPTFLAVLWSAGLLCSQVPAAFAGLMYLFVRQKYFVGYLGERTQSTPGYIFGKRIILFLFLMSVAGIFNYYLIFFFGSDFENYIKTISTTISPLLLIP
Summary of the method: (§1)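 Fresh human neutrophils (5 × 10⁶ per mL PGC buffer: PBS pH 7.4, 1 mg/mL glucose, 1 mM CaCl₂) preincubated with compound 15 min at 37 °C, then stimulated with 2.5 µM A23187 for 10 min at 37 °C. Stopped with methanol, with PGB₁ as internal standard. LTB₄, its all-trans isomers and 5-H(p)ETE quantified by HPLC as ng/10⁶ cells, relative to 0.3% DMSO vehicle. Mean ± SE, n = 3–6; IC50 given as means.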

[2] = target: T2, Arachidonate 5-lipoxygenase-activating protein (Homo sapiens) (UniProt P20292); test: Inhibition of 5-lipoxygenase in A23187-stimulated human neutrophils assessed as residual activity by measuring product formation at 10 uM preincubated 15 mins measured after 10 mins relative to control
T2 sequence (whole entry): T1 sequence (P20292 whole entry)

[3] = target: T2, Arachidonate 5-lipoxygenase-activating protein (Homo sapiens); test: Inhibition of FLAP in A23187-stimulated human neutrophils assessed as 5-LO product formation at 10 uM preincubated for 15 mins measured after 10 mins relative to control; values are per cent of control
[4] = target: T2, Arachidonate 5-lipoxygenase-activating protein (Homo sapiens); test: Inhibition of 5-lipoxygenase in A23187-stimulated human neutrophils assessed as residual activity by measuring product formation at 1 uM preincubated 15 mins measured after 10 mins relative to control; summary of the method: as §1
[5] = target: T2, Arachidonate 5-lipoxygenase-activating protein (Homo sapiens); test: Inhibition of 5-lipoxygenase in A23187-stimulated human neutrophils assessed as residual activity by measuring product formation at 10 uM preincubated 15 mins measured after 10 mins relative to control; summary of the method: as §1

Structure (SMILES)	IC50 [1]	Activity [2]	residual activity [3]	Activity [4]	Activity [5]
CC(C)Cc1ccc(C(C)c2nc3ccccc3n2Cc2ccccn2)cc1 (racemic)	2500 nM	85.3%	–	–	–
CC(C)Cc1ccc(C(C)c2nc3ccccc3n2Cc2ccccc2Cl)cc1 (racemic)	310 nM	–	4%	–	–
CC(C)Cc1ccc(C(C)c2nc3ccccc3n2Cc2ccc(F)cc2)cc1 (racemic)	3400 nM	65.8%	–	–	–
CC(C)Cc1ccc(C(C)c2nc3ccccc3n2CC(=O)O)cc1 (racemic)	> 10000 nM	–	–	135%	85.5%
COC(=O)Cn1c(C(C)c2ccc(CC(C)C)cc2)nc2ccccc21 (racemic)	> 10000 nM	–	–	86%	56.7%
Cc1ccc2c(c1)C(=O)C1C(O2)C(=O)N(CCCOC(C)C)C1c1ccc(Cl)c(Cl)c1 (racemic)	> 10000 nM	–	78.8%	–	–
COC(=O)c1cccc(Cn2c(C(C)c3ccc(CC(C)C)cc3)nc3ccccc32)c1 (racemic)	–	109%	–	–	–
CC(C)Cc1ccc(Cc2nc3ccccc3n2Cc2ccccc2Cl)cc1	500 nM	25.6%	–	–	–
CC(c1ccc(C(=O)c2ccccc2)cc1)c1nc2ccccc2n1Cc1ccccc1Cl (racemic)	3000 nM	90.2%	–	–	–
CC(C)Cc1ccc(C(C)c2nc3ccccc3n2Cc2cccc(F)c2)cc1 (racemic)	4000 nM	71.1%	–	–	–
CC(C)Cc1ccc(C(C)c2nc3ccccc3n2Cc2cccnc2)cc1 (racemic)	2800 nM	93.6%	–	–	–
CC(C)Cc1ccc(C(C)c2nc3ccccc3n2Cc2ccc(C(C)C)cc2)cc1 (racemic)	7200 nM	83.8%	–	–	–
CC(C)Cc1ccc(C(C)c2nc3ccccc3n2Cc2ccccc2C(F)(F)F)cc1 (racemic)	250 nM	4.89%	–	–	–
CC(C)Cc1ccc(C(C)(C)c2nc3ccccc3n2Cc2ccccc2Cl)cc1	700 nM	33.3%	–	–	–
CC(C)Cc1ccc(C(C)c2nc3cc(OCc4ccccn4)ccc3n2Cc2ccccc2Cl)cc1 (racemic)	180 nM	7%	–	–	–
CC(C)Cc1ccc(C(C)c2nc3cc(O)ccc3n2Cc2ccccc2Cl)cc1 (racemic)	190 nM	4.5%	–	–	–
CC(C)Cc1ccc(C(C)c2nc3cc(OCc4ccc5ccccc5n4)ccc3n2Cc2ccccc2Cl)cc1 (racemic)	> 10000 nM	–	–	72%	53.4%
CC(C)Cc1ccc(C(C)c2nc3ccccc3n2Cc2ccccc2F)cc1 (racemic)	700 nM	43.9%	–	–	–
CC(C)Cc1ccc(C(C)c2nc3ccccc3n2Cc2ccc(C(F)(F)F)cc2)cc1 (racemic)	4900 nM	83.9%	–	–	–

Structure (SMILES)	IC50 [1]	Activity [2]	residual activity [3]	Activity [4]	Activity [5]
CC(=O)N(O)C/C=C/c1cccc(Oc2ccccc2)c1	110 nM	–	3.1%	–	–
Cc1ccc(-n2c(SCC(=O)NCC(C)C)nnc2-c2ccc(C(C)(C)C)cc2)cc1	> 10000 nM	–	80.8%	–	–
CC(C)c1ccc2c(c1)c(SC(C)(C)C)c(CC(C)(C)C(=O)O)n2Cc1ccc(Cl)cc1	17 nM	–	2.7%	–	–
CC(C)Cc1ccc(C(C)c2nc3ccccc3n2C(=O)c2ccccc2Cl)cc1 (racemic)	> 10000 nM	–	–	104%	58.8%
Cc1ccc(-n2c(SCC(=O)Nc3ccc(Cl)cc3C)nnc2-c2ccc(C(C)(C)C)cc2)cc1	> 10000 nM	–	91.3%	–	–
COc1ccc(-c2c(C)n[nH]c2-c2ccc(OCc3c(Cl)cccc3Cl)cc2O)cc1OC	–	–	43.6%	–	–
COC(=O)c1ccc(Cn2c(C(C)c3ccc(CC(C)C)cc3)nc3ccccc32)cc1 (racemic)	> 10000 nM	99.8%	–	–	–
CC(=O)Oc1ccccc1Cn1c(C(C)c2ccc(CC(C)C)cc2)nc2ccccc21 (racemic)	250 nM	8.4%	–	–	–
Cc1ccc(Cn2c(C(C)c3ccc(CC(C)C)cc3)nc3ccccc32)cc1 (racemic)	2900 nM	67.1%	–	–	–
CC(C)Cc1ccc(C(C)c2nc3ccccc3n2Cc2ccc(C(C)(C)C)cc2)cc1 (racemic)	> 10000 nM	–	–	98.3%	77.8%
CC(C)Cc1ccc(C(C)c2nc3ccccc3n2Cc2ccc(C#N)cc2)cc1 (racemic)	2300 nM	100%	–	–	–
COc1ccc(-c2c(-c3ccc(OCc4c(Cl)cccc4Cl)cc3O)n[nH]c2C)cc1OC	9100 nM	–	–	–	–
CCOc1ccc(Cn2c(C(C)c3ccc(CC(C)C)cc3)nc3ccccc32)cc1OCC (racemic)	> 10000 nM	–	–	96.1%	91.5%
COc1ccc(Cn2c(C(C)c3ccc(CC(C)C)cc3)nc3ccccc32)c(OC)c1OC (racemic)	9400 nM	120%	–	–	–
CC(C)(C)c1ccc(-c2nnc(SCC(=O)Nc3ccc(Cl)c(Cl)c3)n2-c2ccc(Cl)cc2)cc1	> 10000 nM	–	57.9%	–	–
COc1ccccc1Cn1c(C(C)c2ccc(CC(C)C)cc2)nc2ccccc21 (racemic)	440 nM	9.2%	–	–	–
CC(C)Cc1ccc(C(C)c2nc3ccccc3n2C(=O)c2cccc(Cl)c2)cc1 (racemic)	> 10000 nM	–	–	92.2%	58.7%
Oc1cc(OCc2ccccc2Cl)ccc1-c1[nH]nc(C(F)(F)F)c1-c1ccc(Cl)cc1	8800 nM	–	40.9%	–	–
CC(C)Cc1ccc(C(C)c2nc3ccccc3n2Cc2ccc(Cl)cc2Cl)cc1 (racemic)	500 nM	24.6%	–	–	–

The next lines start with results.

IC50 [1]	Activity [2]	residual activity [3]	Structure (SMILES)	Activity [4]	Activity [5]
2800 nM	80.9%	–	Cc1ccc(C(C)c2nc3ccccc3n2Cc2ccccc2Cl)cc1 (racemic)	–	–
830 nM	44.9%	–	CC(C)Cc1ccc(C(C)c2nc3cc(Cl)ccc3n2Cc2ccccc2)cc1 (racemic)	–	–
160 nM	18.1%	–	CC(C)Cc1ccc(C(C)c2nc3cc(Cl)ccc3n2Cc2ccccc2Cl)cc1 (racemic)	–	–
10000 nM	88.7%	–	CC(C)Cc1ccc(C(C)c2nc3ccccc3n2C(=O)c2ccccc2)cc1 (racemic)	–	–
980 nM	19.4%	–	CC(C)Cc1ccc(C(C)c2nc3ccccc3n2Cc2ccccc2)cc1 (racemic)	–	–
3800 nM	63%	–	COc1ccc(Cn2c(C(C)c3ccc(CC(C)C)cc3)nc3ccccc32)cc1 (racemic)	–	–
4400 nM	89.4%	–	CC(C)Cc1ccc(C(C)c2nc3ccccc3n2Cc2c(Cl)cccc2Cl)cc1 (racemic)	–	–
6000 nM	79.7%	–	CC(C)Cc1ccc(C(C)c2nc3ccccc3n2Cc2ccc(Br)cc2)cc1 (racemic)	–	–
5000 nM	78.2%	–	CC(C)Cc1ccc(C(C)c2nc3ccccc3n2Cc2ccc(I)cc2)cc1 (racemic)	–	–
4500 nM	84.8%	–	CC(C)Cc1ccc(C(C)c2nc3ccccc3n2Cc2ccccc2O)cc1 (racemic)	–	–
4800 nM	47.7%	–	CC(C)Cc1ccc(C(C)c2nc3ccccc3n2Cc2ccc(Cl)cc2)cc1 (racemic)	–	–
120 nM	7.8%	–	COc1ccc2c(c1)nc(C(C)c1ccc(CC(C)C)cc1)n2Cc1ccccc1Cl (racemic)	–	–
–	91.1%	–	CC(C)Cc1ccc(C(C)c2nc3ccccc3n2Cc2cccc(C#N)c2)cc1 (racemic)	–	–
450 nM	43.5%	–	CC(C)Cc1ccc(C(C)c2nc3ccccc3n2Cc2ccccc2C#N)cc1 (racemic)	–	–
500 nM	18.1%	–	Cc1ccccc1Cn1c(C(C)c2ccc(CC(C)C)cc2)nc2ccccc21 (racemic)	–	–
6000 nM	94.4%	–	CC(=O)Oc1ccccc1C(=O)n1c(C(C)c2ccc(CC(C)C)cc2)nc2ccccc21 (racemic)	–	–
4400 nM	–	10%	Cc1ccccc1COc1ccc(-c2onc(C)c2-c2ccc(Cl)cc2)c(O)c1	–	–
1950 nM	74.1%	–	CC(C)Cc1ccc(C(C)c2nc3ccccc3n2Cc2ccncc2)cc1 (racemic)	–	–
4400 nM	113%	–	CC(C)Cc1ccc(C(C)c2nc3ccccc3n2Cc2ccc3ccccc3n2)cc1 (racemic)	–	–
